Assay results taken from ChEMBL document CHEMBL4689842, “EUbOPEN Chemogenomics Library wave 1” (2021).

System: U2OS
Test: Multiplex assay against U2OS
Assay type: toxicity, cell-based
Conditions: human
Procedure, shortened: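 Compound was added to live cells that had been stained at seeding with Hoechst33342, BioTracker Green Microtubule Cytoskeleton Dye, MitoTracker Red and Annexin V Alexa Fluor 680, and imaging followed on a CQ1 microscope at 37°C and 5% CO2. CellPathfinder machine-learning gating divided cells into Hoechst high-intensity objects or normal cells, normal cells into healthy, pyknosed or fragmented nuclei, and pyknosed cells into mitotic or apoptotic. Tubulin, mitochondrial-mass and membrane-permeability phenotypes are per cents of healthy-nucleus cells.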

[1] = 12 h, 1 µM, compound concentration 1 uM, replicate 1
[2] = 12 h, 1 µM, compound concentration 1 uM, replicate 2
[3] = 12 h, 10 µM, compound concentration 10 uM, replicate 1
[4] = 12 h, 10 µM, compound concentration 10 uM, replicate 2
[5] = 24 h, 1 µM, compound concentration 1 uM, replicate 1
[6] = 24 h, 1 µM, compound concentration 1 uM, replicate 2
[7] = 24 h, 10 µM, compound concentration 10 uM, replicate 1
[8] = 24 h, 10 µM, compound concentration 10 uM, replicate 2
[9] = 48 h, 1 µM, compound concentration 1 uM, replicate 1
[10] = 48 h, 1 µM, compound concentration 1 uM, replicate 2
[11] = 48 h, 10 µM, compound concentration 10 uM, replicate 1
[12] = 48 h, 10 µM, compound concentration 10 uM, replicate 2

Compound: O=C(O)c1ccc2cc(-c3ccc(O)c(C45CC6CC(CC(C6)C4)C5)c3)ccc2c1 [O-DEMETHYLATED ADAPALENE]
- Population Apoptotic (%) [1]: 50%
- Population Fragmented Nuclei (%) [1]: 21%
- Population Healthy Nuclei (%) [1]: 66%
- Population Hoechst High Intensity Objects (%) [1]: 11%
- Population Membrane Permeable-Phenotype (%) [1]: 13%
- Population Mitochondria Different-Phenotype (%) [1]: 12%
- Population Mitotic Cells (%) [1]: 50%
- Population Normal (%) [1]: 88%
- Population Pyknosed Nuclei (%) [1]: 11%
- Population Tubulin-Different-Phenotype (%) [1]: 15%
- Total Cell Count [1]: 98
- Population Apoptotic (%) [2]: 100%
- Population Fragmented Nuclei (%) [2]: 8%
- Population Healthy Nuclei (%) [2]: 87%
- Population Hoechst High Intensity Objects (%) [2]: 9%
- Population Membrane Permeable-Phenotype (%) [2]: 6%
- Population Mitochondria Different-Phenotype (%) [2]: 16%
- Population Mitotic Cells (%) [2]: 0%
- Population Normal (%) [2]: 90%
- Population Pyknosed Nuclei (%) [2]: 3%
- Population Tubulin-Different-Phenotype (%) [2]: 16%
- Total Cell Count [2]: 62
- Population Apoptotic (%) [3]: 66%
- Population Fragmented Nuclei (%) [3]: 9%
- Population Healthy Nuclei (%) [3]: 85%
- Population Hoechst High Intensity Objects (%) [3]: 6%
- Population Membrane Permeable-Phenotype (%) [3]: 4%
- Population Mitochondria Different-Phenotype (%) [3]: 15%
- Population Mitotic Cells (%) [3]: 33%
- Population Normal (%) [3]: 93%
- Population Pyknosed Nuclei (%) [3]: 4%
- Population Tubulin-Different-Phenotype (%) [3]: 11%
- Total Cell Count [3]: 205
- Population Apoptotic (%) [4]: 100%
- Population Fragmented Nuclei (%) [4]: 11%
- Population Healthy Nuclei (%) [4]: 87%
- Population Hoechst High Intensity Objects (%) [4]: 2%
- Population Membrane Permeable-Phenotype (%) [4]: 1%
- Population Mitochondria Different-Phenotype (%) [4]: 16%
- Population Mitotic Cells (%) [4]: 0%
- Population Normal (%) [4]: 97%
- Population Pyknosed Nuclei (%) [4]: 1%
- Population Tubulin-Different-Phenotype (%) [4]: 25%
- Total Cell Count [4]: 83
- Population Apoptotic (%) [5]: 30%
- Population Fragmented Nuclei (%) [5]: 15%
- Population Healthy Nuclei (%) [5]: 73%
- Population Hoechst High Intensity Objects (%) [5]: 11%
- Population Membrane Permeable-Phenotype (%) [5]: 10%
- Population Mitochondria Different-Phenotype (%) [5]: 13%
- Population Mitotic Cells (%) [5]: 70%
- Population Normal (%) [5]: 89%
- Population Pyknosed Nuclei (%) [5]: 11%
- Population Tubulin-Different-Phenotype (%) [5]: 10%
- Total Cell Count [5]: 100
- Population Apoptotic (%) [6]: 100%
- Population Fragmented Nuclei (%) [6]: 7%
- Population Healthy Nuclei (%) [6]: 89%
- Population Hoechst High Intensity Objects (%) [6]: 6%
- Population Membrane Permeable-Phenotype (%) [6]: 6%
- Population Mitochondria Different-Phenotype (%) [6]: 30%
- Population Mitotic Cells (%) [6]: 0%
- Population Normal (%) [6]: 93%
- Population Pyknosed Nuclei (%) [6]: 3%
- Population Tubulin-Different-Phenotype (%) [6]: 18%
- Total Cell Count [6]: 60
- Population Apoptotic (%) [7]: 64%
- Population Fragmented Nuclei (%) [7]: 15%
- Population Healthy Nuclei (%) [7]: 77%
- Population Hoechst High Intensity Objects (%) [7]: 5%
- Population Membrane Permeable-Phenotype (%) [7]: 4%
- Population Mitochondria Different-Phenotype (%) [7]: 20%
- Population Mitotic Cells (%) [7]: 35%
- Population Normal (%) [7]: 94%
- Population Pyknosed Nuclei (%) [7]: 7%
- Population Tubulin-Different-Phenotype (%) [7]: 14%
- Total Cell Count [7]: 206
- Population Apoptotic (%) [8]: 0%
- Population Fragmented Nuclei (%) [8]: 14%
- Population Healthy Nuclei (%) [8]: 81%
- Population Hoechst High Intensity Objects (%) [8]: 7%
- Population Membrane Permeable-Phenotype (%) [8]: 7%
- Population Mitochondria Different-Phenotype (%) [8]: 26%
- Population Mitotic Cells (%) [8]: 100%
- Population Normal (%) [8]: 92%
- Population Pyknosed Nuclei (%) [8]: 3%
- Population Tubulin-Different-Phenotype (%) [8]: 28%
- Total Cell Count [8]: 83
- Population Apoptotic (%) [9]: 50%
- Population Fragmented Nuclei (%) [9]: 16%
- Population Healthy Nuclei (%) [9]: 75%
- Population Hoechst High Intensity Objects (%) [9]: 7%
- Population Membrane Permeable-Phenotype (%) [9]: 7%
- Population Mitochondria Different-Phenotype (%) [9]: 31%
- Population Mitotic Cells (%) [9]: 50%
- Population Normal (%) [9]: 92%
- Population Pyknosed Nuclei (%) [9]: 7%
- Population Tubulin-Different-Phenotype (%) [9]: 13%
- Total Cell Count [9]: 117
- Population Apoptotic (%) [10]: 71%
- Population Fragmented Nuclei (%) [10]: 9%
- Population Healthy Nuclei (%) [10]: 80%
- Population Hoechst High Intensity Objects (%) [10]: 2%
- Population Membrane Permeable-Phenotype (%) [10]: 10%
- Population Mitochondria Different-Phenotype (%) [10]: 42%
- Population Mitotic Cells (%) [10]: 28%
- Population Normal (%) [10]: 97%
- Population Pyknosed Nuclei (%) [10]: 9%
- Population Tubulin-Different-Phenotype (%) [10]: 21%
- Total Cell Count [10]: 73
- Population Apoptotic (%) [11]: 72%
- Population Fragmented Nuclei (%) [11]: 33%
- Population Healthy Nuclei (%) [11]: 47%
- Population Hoechst High Intensity Objects (%) [11]: 9%
- Population Membrane Permeable-Phenotype (%) [11]: 0%
- Population Mitochondria Different-Phenotype (%) [11]: 34%
- Population Mitotic Cells (%) [11]: 27%
- Population Normal (%) [11]: 90%
- Population Pyknosed Nuclei (%) [11]: 19%
- Population Tubulin-Different-Phenotype (%) [11]: 7%
- Total Cell Count [11]: 213
- Population Apoptotic (%) [12]: 90%
- Population Fragmented Nuclei (%) [12]: 14%
- Population Healthy Nuclei (%) [12]: 70%
- Population Membrane Permeable-Phenotype (%) [12]: 20%
- Population Mitochondria Different-Phenotype (%) [12]: 54%
- Population Mitotic Cells (%) [12]: 9%
- Population Pyknosed Nuclei (%) [12]: 14%
- Population Tubulin-Different-Phenotype (%) [12]: 45%
- Total Cell Count [12]: 83
